According to ChEMBL document CHEMBL1275346, “Halogenation of 4-hydroxy/amino-3-methoxyphenyl acetamide TRPV1 agonists showed enhanced antagonism to capsaicin” (Bioorg Med Chem, 2010):

Legend:
[1] = biological target: T1, Transient receptor potential cation channel subfamily V member 1 (Rattus norvegicus, UniProt O35433); experiment: Agonist activity at rat TRPV1 expressed in CHO cells assessed as increase of capsaicin-induced calcium uptake; type: functional, cell-based
Outline: (§1)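 Functional ⁴⁵Ca²⁺ uptake assay in CHO cells heterologously expressing rat TRPV1. Values are mean ± SEM from three or more experiments.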

[2] = biological target: T1, Transient receptor potential cation channel subfamily V member 1; experiment: Displacement of [3H]RTX from rat TRPV1 expressed in CHO cells; type: cell-based
Outline: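 Binding competition against [³H]RTX on rat TRPV1 heterologously expressed in CHO cells. Mean ± SEM from three or more experiments.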

[3] = biological target: T1, Transient receptor potential cation channel subfamily V member 1; experiment: Antagonist activity at rat TRPV1 expressed in CHO cells assessed as inhibition of capsaicin-induced calcium uptake; type: functional, cell-based; outline: as §1
[4] = biological target: Transient receptor potential cation channel subfamily V member 1 (Rattus norvegicus) (UniProt O35433); experiment: Agonist activity at rat TRPV1 expressed in CHO cells assessed as increase of capsaicin-induced calcium uptake relative to capsaicin; type: functional, cell-based
Outline: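 ⁴⁵Ca²⁺ uptake in CHO cells heterologously expressing rat TRPV1. Agonist efficacy is given as % of the maximal calcium uptake induced by 300 nM capsaicin. Mean ± SEM from three or more experiments.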

[5] = biological target: Transient receptor potential cation channel subfamily V member 1 (Rattus norvegicus) (UniProt O35433); experiment: Partial antagonist activity at rat TRPV1 expressed in CHO cells assessed as inhibition of capsaicin-induced calcium uptake; type: functional, cell-based; settings: concentration not given here
Outline: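 ⁴⁵Ca²⁺ uptake antagonism assay in CHO cells heterologously expressing rat TRPV1. The value is the extent of partial antagonism of capsaicin-induced uptake. Mean ± SEM from three or more experiments.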

T1 sequence (O35433 whole entry): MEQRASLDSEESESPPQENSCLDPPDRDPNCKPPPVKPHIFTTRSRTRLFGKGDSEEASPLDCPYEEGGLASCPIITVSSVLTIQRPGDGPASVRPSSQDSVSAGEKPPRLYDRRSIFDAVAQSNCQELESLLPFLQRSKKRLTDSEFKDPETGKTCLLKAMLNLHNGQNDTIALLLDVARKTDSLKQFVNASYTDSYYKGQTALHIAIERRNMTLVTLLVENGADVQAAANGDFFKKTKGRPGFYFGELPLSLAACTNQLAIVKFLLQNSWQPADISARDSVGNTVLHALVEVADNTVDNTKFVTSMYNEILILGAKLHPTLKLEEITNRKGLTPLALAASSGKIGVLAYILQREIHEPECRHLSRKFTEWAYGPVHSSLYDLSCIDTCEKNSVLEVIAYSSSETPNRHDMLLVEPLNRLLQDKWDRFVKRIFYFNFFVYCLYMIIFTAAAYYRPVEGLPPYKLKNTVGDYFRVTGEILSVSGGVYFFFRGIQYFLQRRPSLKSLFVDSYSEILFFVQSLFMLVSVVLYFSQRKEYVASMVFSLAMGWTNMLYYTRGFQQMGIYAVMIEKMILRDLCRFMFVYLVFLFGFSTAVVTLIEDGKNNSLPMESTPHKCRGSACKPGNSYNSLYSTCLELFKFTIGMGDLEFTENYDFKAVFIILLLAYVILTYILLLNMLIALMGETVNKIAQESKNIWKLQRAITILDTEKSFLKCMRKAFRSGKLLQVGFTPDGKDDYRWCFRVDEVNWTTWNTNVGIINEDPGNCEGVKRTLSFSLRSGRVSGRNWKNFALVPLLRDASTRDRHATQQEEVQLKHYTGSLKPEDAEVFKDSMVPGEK
Transient receptor potential cation channel subfamily V member 1 (Rattus norvegicus), sequence (O35433 whole entry): as above

Row | Compound | EC50 ([1]; cho) | Ki [2] | Ki ([3]; read-out: Ki) | Activity [4] | inhibition [5] | EC50 ([1]; read-out: EC50) | Ki ([3]; cho)
1 | CC(C)(C)C(=O)OCC(CNC(=O)Cc1cc(Br)cc(Br)c1)Cc1ccc(C(C)(C)C)cc1 (stereo not given) | Not Active | 210 nM | 108 nM |  |  |  | 
2 | CCCCCCCCC(=O)NCc1cc(OC)c(O)cc1I | Not Active |  |  |  |  |  | 
3 | COc1cc(CC(=O)NCC(COC(=O)C(C)(C)C)Cc2ccc(C(C)(C)C)cc2)cc(I)c1O (stereo not given) | Not Active | 22 nM | 2.8 nM |  |  |  | 
4 | COc1cc(CC(=O)NCC(COC(=O)C(C)(C)C)Cc2ccc(C)c(C)c2)cc(I)c1O (stereo not given) |  | 1630 nM | 225 nM | 6% |  |  | 
5 | COc1cc(CC(=O)NCc2ccc(C(C)(C)C)cc2)cc(Cl)c1O |  | 164 nM |  | 25% | 66% |  | 
6 | COc1cc(CC(=O)NCC(COC(=O)C(C)(C)C)Cc2ccc(C(C)(C)C)cc2)ccc1N (stereo not given) |  | 108 nM |  |  |  | 22.9 nM | Not Active
7 | COc1cc(CC(=O)NCc2ccc(C(C)(C)C)cc2)c(I)cc1O |  | 850 nM |  | 17% | 55% |  | 
8 | CC(C)(C)C(=O)OCC(CNC(=O)Cc1cc(Br)c(O)c(Br)c1)Cc1ccc(C(C)(C)C)cc1 (stereo not given) | Not Active | 20.2 nM | 10.7 nM |  |  |  | 
9 | COc1cc(CC(=O)NCC(COC(=O)C(C)(C)C)Cc2ccc(C(C)(C)C)cc2)cc(Br)c1N (stereo not given) | Not Active | 79.1 nM | 3.4 nM |  |  |  | 
10 | COc1cc(CC(=O)NCc2ccc(C(C)(C)C)cc2)cc(Br)c1OC(C)=O |  | 166 nM |  | 9% | 89% |  | 
11 | COc1cc(CC(=O)NCc2ccc(C(C)(C)C)cc2)c(Cl)cc1OC(C)=O |  | 388 nM |  | 83% | 62% |  | 
12 | COc1cc(CC(=O)NCC(COC(=O)C(C)(C)C)Cc2ccc(C(C)(C)C)cc2)c(Br)cc1OC(C)=O (stereo not given) |  | 34.9 nM |  | 22% | 63% |  | 
13 | CC(C)(C)C(=O)OCC(CNC(=O)Cc1cc(Br)c(N)c(Br)c1)Cc1ccc(C(C)(C)C)cc1 (stereo not given) | Not Active | 11.3 nM | 4.3 nM |  |  |  | 
14 | CC(C)(C)C(=O)OCC(CNC(=O)Cc1ccc(O)c(Br)c1)Cc1ccc(C(C)(C)C)cc1 (stereo not given) |  | 25.1 nM |  | 72% | 38% |  | 
15 | COc1cc(CC(=O)NCC(COC(=O)C(C)(C)C)Cc2ccc(C(C)(C)C)cc2)cc(I)c1OC(C)=O (stereo not given) | Not Active | 20.3 nM | 19.1 nM |  |  |  | 
16 | COc1cc(CC(=O)NCC(COC(=O)C(C)(C)C)Cc2ccc(C(C)(C)C)cc2)ccc1O (stereo not given) |  | 13.1 nM |  |  |  | 4.08 nM | Not Active
17 | COc1cc(CC(=O)NCC(COC(=O)C(C)(C)C)Cc2ccc(C(C)(C)C)cc2)c(I)cc1OC(C)=O (stereo not given) | Not Active | 19.5 nM | 53 nM |  |  |  | 
18 | COc1cc(CC(=O)NCC(COC(=O)C(C)(C)C)Cc2ccc(C(C)(C)C)cc2)cc(Cl)c1O (stereo not given) |  | 31 nM |  | 25% | 76% |  | 
19 | CC(C)(C)C(=O)OCC(CNC(=O)Cc1ccc(N)c(Br)c1)Cc1ccc(C(C)(C)C)cc1 (stereo not given) |  | 57 nM |  | 59% | 27% |  | 
20 | COc1cc(CC(=O)NCC(COC(=O)C(C)(C)C)Cc2ccc(C(C)(C)C)cc2)c(Br)cc1NS(C)(=O)=O (stereo not given) |  | 42.9 nM |  | 14% | 64% |  | 
21 | COc1cc(CC(=O)NCc2ccc(C(C)(C)C)cc2)cc(Br)c1O |  | 91 nM | 168 nM | 11% |  |  | 
22 | COc1cc(CC(=O)NCc2ccc(C(C)(C)C)cc2)cc(Cl)c1OC(C)=O |  | 205 nM | 570 nM | 22% |  |  | 

Row | Compound | EC50 ([1]; cho) | Ki [2] | Ki ([3]; read-out: Ki) | Activity [4] | inhibition [5] | EC50 ([1]; read-out: EC50) | Ki ([3]; cho)
23 | COc1cc(CC(=O)NCC(COC(=O)C(C)(C)C)Cc2ccc(C(C)(C)C)cc2)cc(Br)c1OC(C)=O (stereo not given) | Not Active | 13.6 nM | 72 nM |  |  |  | 
24 | CC(C)(C)C(=O)OCC(CNC(=O)Cc1ccc(N)c(Cl)c1)Cc1ccc(C(C)(C)C)cc1 (stereo not given) |  | 790 nM |  | 85% | 24% |  | 
25 | COc1cc(CC(=O)NCc2ccc(C(C)(C)C)cc2)cc(I)c1O | Not Active | 89 nM | 17.2 nM |  |  |  | 
26 | COc1cc(CC(=O)NCc2ccc(C(C)(C)C)cc2)c(Br)cc1O |  | 364 nM |  | 37% | 42% |  | 
27 | COc1cc(CC(=O)NCC(COC(=O)C(C)(C)C)Cc2ccc(C)c(C)c2)cc(I)c1OC(C)=O (stereo not given) |  | 4530 nM |  | 12% | 59% |  | 
28 | COc1cc(CC(=O)NCC(COC(=O)C(C)(C)C)Cc2ccc(C(C)(C)C)cc2)cc(Br)c1O (stereo not given) | Not Active | 9.4 nM | 8.77 nM |  |  |  | 
29 | CC(C)(C)C(=O)OCC(CNC(=O)Cc1cc(Cl)c(O)c(Cl)c1)Cc1ccc(C(C)(C)C)cc1 (stereo not given) | Not Active | 9.3 nM | 4.26 nM |  |  |  | 
30 | COc1cc(CC(=O)NCC(COC(=O)C(C)(C)C)Cc2ccc(C(C)(C)C)cc2)c(Cl)cc1O (stereo not given) |  | 37.6 nM |  | 61% | 39% |  | 
31 | COc1cc(CC(=O)NCc2ccc(C(C)(C)C)cc2)c(Cl)cc1O |  | 486 nM |  |  |  | 135 nM | Not Active
32 | COc1cc(CC(=O)NCc2ccc(C(C)(C)C)cc2)cc(I)c1OC(C)=O | Not Active | 94 nM | 47.9 nM |  |  |  | 
33 | COc1cc(CC(=O)NCc2ccc(C(C)(C)C)cc2)c(I)cc1OC(C)=O |  | 378 nM |  | 8% | 85% |  | 
34 | COc1cc(CC(=O)NCC(COC(=O)C(C)(C)C)Cc2ccc(C(C)(C)C)cc2)cc(Cl)c1OC(C)=O (stereo not given) |  | 21 nM |  | 28% | 58% |  | 
35 | CC(C)(C)C(=O)OCC(CNC(=O)Cc1cc(Cl)c(N)c(Cl)c1)Cc1ccc(C(C)(C)C)cc1 (stereo not given) | Not Active | 9.43 nM | 3.96 nM |  |  |  | 
36 | COc1cc(CC(=O)NCC(COC(=O)C(C)(C)C)Cc2ccc(C(C)(C)C)cc2)c(Br)cc1O (stereo not given) |  | 25.3 nM |  | 21% | 76% |  | 
37 | COc1cc(CC(=O)NCC(COC(=O)C(C)(C)C)Cc2ccc(C(C)(C)C)cc2)cc(Cl)c1N (stereo not given) | Not Active | 33.5 nM | 4.09 nM |  |  |  | 
38 | COc1cc(CC(=O)NCC(COC(=O)C(C)(C)C)Cc2ccc(C(C)(C)C)cc2)ccc1NS(C)(=O)=O (stereo not given) |  | 84.5 nM |  | 72% | 15% |  | 
39 | COc1cc(CC(=O)NCc2ccc(C(C)(C)C)cc2)ccc1O |  | 667 nM |  |  |  | 82 nM | Not Active
40 | COc1cc(CC(=O)NCC(COC(=O)C(C)(C)C)Cc2ccc(C)c(C)c2)cc(Br)c1O (stereo not given) |  | 56.4 nM |  | 43% | 62% |  | 
41 | COc1cc(CC(=O)NCC(COC(=O)C(C)(C)C)Cc2ccc(C(C)(C)C)cc2)c(Cl)cc1OC(C)=O (stereo not given) |  | 25.1 nM |  | 53% | 36% |  | 
42 | COc1cc(CC(=O)NCC(COC(=O)C(C)(C)C)Cc2ccc(C(C)(C)C)cc2)c(I)cc1O (stereo not given) | Not Active | 20.9 nM | 13.5 nM |  |  |  | 
43 | COc1cc(CC(=O)NCC(COC(=O)C(C)(C)C)Cc2ccc(C)c(C)c2)c(I)cc1O (stereo not given) |  | 116 nM |  | 23% | 53% |  | 
44 | COc1cc(CC(=O)NCc2ccc(C(C)(C)C)cc2)c(Br)cc1OC(C)=O |  | 393 nM |  | 60% | 59% |  | 
